Experimental data from PubChem BioAssay.

Experiment: LAP4-GFP expression modulators in yeast, confirmation, cell-based, cherry picks, flow cytometry, mother/daughter gates (AID 2271);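 also: ratio of sample to DMSO plate mean so 100% equals DMSO level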
Conditions: S. cerevisiae LAP4-GFP strain, 3 h, measured here: daughter cell gate response, at 10 µM, stronger effect = higher value, 100 means same as DMSO control
In short: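 Measured by: GFP by flow cytometry. Test system: GFP-fusion yeast strain. Input: yeast cells seeded at OD600 of 0.2. Timing: 30 °C, 3 h compound incubation, rotating. Buffer or medium: synthetic complete medium for yeast. Benchmarks: DMSO-only negative wells, rapamycin 400 ng/mL positive wells. Compound: 10 µM single dose.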

Row | SMILES | GFP response relative to DMSO [%]
1 | O=C(CCC(F)(F)F)N1CCC(CO)(CCc2ccccc2)CC1 | 95.6
2 | O=C(Nc1cc(Sc2ccccn2)cc([N+](=O)[O-])c1)c1cccc(F)c1 | 96
3 | CC(=O)Nc1cccc(/C(C)=N/NC(=O)c2ccccc2Cl)c1 | 102
4 | Cc1cc(Br)c2c(c1)/C(=C/C(=O)c1cccs1)C(=O)N2 | 115
5 | N=C1S/C(=C\c2ccco2)C(=O)N1c1nccs1 | 145
6 | Cc1cc(NC(=O)c2cccnc2Cl)ccc1NC(=O)c1cc2ccccc2o1 | 101
7 | COc1ccc2c(/C=C/c3cc[n+](C)cc3)c[nH]c2c1 | 152
8 | C/C(=N\NC(=O)COc1ccccc1-c1ccccc1)c1ccccn1 | 136
9 | CC(=O)c1cc(NC(=O)c2ccc(C)cc2)c(=O)oc1C | 104
10 | O=C(Cc1ccc(Cl)cc1)NNC(=S)NC(=O)c1cccs1 | 151
11 | COc1ccc(NC(=O)Nc2ccon2)c(OC)c1 | 94.2
12 | O=S(=O)(c1ccc(Oc2ccc(Br)cc2)cc1)N1CCOCC1 | 86.4
13 | Cc1cccn2c(=O)c(/C=C(\C#N)C(=O)NCc3ccco3)c(N3CCCC(C)C3)nc12 (stereo not given) | 96.6
14 | CCS(=O)(=O)Nc1cccc(C2=NN(S(C)(=O)=O)C(c3ccccc3)C2)c1 (stereo not given) | 105
15 | Cc1ccc(C(C(=O)NC2CCCCC2)N(CCCN2CCOCC2)C(=O)c2snc(C(N)=O)c2N)cc1 (stereo not given) | 102
16 | O=C(O)C1CCN(S(=O)(=O)c2ccc(Oc3ccccc3)cc2)CC1 | 97.9
17 | CCCC(=O)Nc1ccc(C(=O)/C=C/c2ccc(SC)cc2)cc1 | 103
18 | Cc1cccc(CS(=O)(=O)c2ncc(Cl)c(C(=O)NCc3ccc4c(c3)OCO4)n2)c1 | 91
19 | Cc1nnc(NC(=O)c2ccc(S(=O)(=O)N(C)Cc3ccccc3)cc2)o1 | 99.2
20 | Clc1cnc(N/N=C/c2cccs2)c(Cl)c1 | 158

Row | SMILES | GFP response relative to DMSO [%]
21 | CC1CCCN(CCCNC(=O)C2CCN(S(=O)(=O)N3CCC4(CC3)OCCO4)CC2)C1 (stereo not given) | 97.6
22 | Clc1ccc(OCCn2cnc3ccccc32)c(Cl)c1 | 123
23 | O=C(O)c1ccn2c(C(=O)c3ccccc3)c(-c3ccccc3)cc2c1 | 112
24 | CC(=O)Oc1ccc(N2C(=O)C3C4C=CC(CO)(O4)C3C2=O)cc1 (stereo not given) | 120
25 | COc1ccc(/C=C/C(=O)c2ccc(Cl)cc2)c(OC)c1 | 102
26 | O=C(CN1C(=O)c2cccc3cccc(c23)C1=O)N1CCCCCC1 | 94.2
27 | COC(=O)c1ccc(CS(=O)(=O)c2ccc(F)cc2)o1 | 99
28 | O=C(c1cccc(COCC(F)(F)C(F)F)c1)N1CCN(c2ccccc2)CC1 | 97.9
29 | COc1ccccc1N=Cc1nc(-c2ccccc2)oc1OC(C)=O | 101
30 | CNC(=O)c1c(O)c2cccc3c2n(c1=O)CC3 | 90.7
31 | O=[N+]([O-])c1cc(S(=O)(=O)C(F)(F)F)ccc1Sc1nc2ccccc2s1 | 162
32 | CN(C)c1ccc(/C=C/c2cc[n+](C)cc2)cc1 | 168
33 | O=c1oc(/C=C/c2ccc([N+](=O)[O-])s2)nc2ccccc12 | 180
34 | Cc1ccc(Sc2ncnc3onc(C)c23)cc1 | 117
35 | COc1ccc(C(=O)c2no[n+]([O-])c2C(=O)c2ccc(OC)cc2)cc1 | 134
36 | CCN(CC)CCCN(Cc1cc2cc3c(cc2[nH]c1=O)OCO3)C(=S)Nc1ccccc1 | 104
37 | COc1ccc(-c2cc(C(F)(F)F)nc(N3CCOCC3)n2)cc1OC | 101
38 | O=c1/c(=C/c2cccc3ccccc23)sc2ncnn12 | 177
39 | Cc1ccccc1NC(=O)c1ccccc1O | 101
40 | COc1ccccc1-c1noc(-c2cc(OC)c(OC)c(OC)c2)n1 | 105

Same assay, conditions: S. cerevisiae LAP4-GFP strain, 3 h, measured here: mother cell gate response, at 10 µM, stronger effect = higher value, 100 means same as DMSO control

Row | SMILES | GFP response relative to DMSO [%]
41 | O=C(CCC(F)(F)F)N1CCC(CO)(CCc2ccccc2)CC1 | 92.1
42 | O=C(Nc1cc(Sc2ccccn2)cc([N+](=O)[O-])c1)c1cccc(F)c1 | 102
43 | CC(=O)Nc1cccc(/C(C)=N/NC(=O)c2ccccc2Cl)c1 | 99.3
44 | Cc1cc(Br)c2c(c1)/C(=C/C(=O)c1cccs1)C(=O)N2 | 117
45 | N=C1S/C(=C\c2ccco2)C(=O)N1c1nccs1 | 168
46 | Cc1cc(NC(=O)c2cccnc2Cl)ccc1NC(=O)c1cc2ccccc2o1 | 104
47 | COc1ccc2c(/C=C/c3cc[n+](C)cc3)c[nH]c2c1 | 143
48 | C/C(=N\NC(=O)COc1ccccc1-c1ccccc1)c1ccccn1 | 162
49 | CC(=O)c1cc(NC(=O)c2ccc(C)cc2)c(=O)oc1C | 104
50 | O=C(Cc1ccc(Cl)cc1)NNC(=S)NC(=O)c1cccs1 | 151
51 | COc1ccc(NC(=O)Nc2ccon2)c(OC)c1 | 95.2
52 | O=S(=O)(c1ccc(Oc2ccc(Br)cc2)cc1)N1CCOCC1 | 83.7
53 | Cc1cccn2c(=O)c(/C=C(\C#N)C(=O)NCc3ccco3)c(N3CCCC(C)C3)nc12 (stereo not given) | 97.2
54 | CCS(=O)(=O)Nc1cccc(C2=NN(S(C)(=O)=O)C(c3ccccc3)C2)c1 (stereo not given) | 112
55 | Cc1ccc(C(C(=O)NC2CCCCC2)N(CCCN2CCOCC2)C(=O)c2snc(C(N)=O)c2N)cc1 (stereo not given) | 104
56 | O=C(O)C1CCN(S(=O)(=O)c2ccc(Oc3ccccc3)cc2)CC1 | 96.5
57 | CCCC(=O)Nc1ccc(C(=O)/C=C/c2ccc(SC)cc2)cc1 | 105
58 | Cc1cccc(CS(=O)(=O)c2ncc(Cl)c(C(=O)NCc3ccc4c(c3)OCO4)n2)c1 | 91.1
59 | Cc1nnc(NC(=O)c2ccc(S(=O)(=O)N(C)Cc3ccccc3)cc2)o1 | 101
60 | Clc1cnc(N/N=C/c2cccs2)c(Cl)c1 | 172

Row | SMILES | GFP response relative to DMSO [%]
61 | CC1CCCN(CCCNC(=O)C2CCN(S(=O)(=O)N3CCC4(CC3)OCCO4)CC2)C1 (stereo not given) | 96.1
62 | Clc1ccc(OCCn2cnc3ccccc32)c(Cl)c1 | 142
63 | O=C(O)c1ccn2c(C(=O)c3ccccc3)c(-c3ccccc3)cc2c1 | 116
64 | CC(=O)Oc1ccc(N2C(=O)C3C4C=CC(CO)(O4)C3C2=O)cc1 (stereo not given) | 120
65 | COc1ccc(/C=C/C(=O)c2ccc(Cl)cc2)c(OC)c1 | 106
66 | O=C(CN1C(=O)c2cccc3cccc(c23)C1=O)N1CCCCCC1 | 98.4
67 | COC(=O)c1ccc(CS(=O)(=O)c2ccc(F)cc2)o1 | 98.4
68 | O=C(c1cccc(COCC(F)(F)C(F)F)c1)N1CCN(c2ccccc2)CC1 | 97.5
69 | COc1ccccc1N=Cc1nc(-c2ccccc2)oc1OC(C)=O | 106
70 | CNC(=O)c1c(O)c2cccc3c2n(c1=O)CC3 | 94.6
71 | O=[N+]([O-])c1cc(S(=O)(=O)C(F)(F)F)ccc1Sc1nc2ccccc2s1 | 192
72 | CN(C)c1ccc(/C=C/c2cc[n+](C)cc2)cc1 | 159
73 | O=c1oc(/C=C/c2ccc([N+](=O)[O-])s2)nc2ccccc12 | 189
74 | Cc1ccc(Sc2ncnc3onc(C)c23)cc1 | 117
75 | COc1ccc(C(=O)c2no[n+]([O-])c2C(=O)c2ccc(OC)cc2)cc1 | 153
76 | CCN(CC)CCCN(Cc1cc2cc3c(cc2[nH]c1=O)OCO3)C(=S)Nc1ccccc1 | 131
77 | COc1ccc(-c2cc(C(F)(F)F)nc(N3CCOCC3)n2)cc1OC | 102
78 | O=c1/c(=C/c2cccc3ccccc23)sc2ncnn12 | 180
79 | Cc1ccccc1NC(=O)c1ccccc1O | 108
80 | COc1ccccc1-c1noc(-c2cc(OC)c(OC)c(OC)c2)n1 | 105
